For orientation: inhibition means how much of the control response was suppressed.

For 16 compounds, viability, inhibition and Activity results are on record in ChEMBL document CHEMBL4033664, “Synthesis of benzoxazole derivatives as interleukin-6 antagonists” (Bioorg Med Chem, 2017).

Molecules are shown by their SMILES. Active and inactive are the calls of the source. The calls are words filed in the database; no cut-off is given here.

Data set [1] can be described thus: Cytotoxicity against human HepG2 cells assessed as cell viability at 10 ug/ml after 48 hrs by MTT assay. The conditions noted are these: read-out: Activity. It counts as cell-based. The method, boiled down:
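HepG2 cells in MEM with 10% FBS were exposed to compound at 1, 3, 10, 30 or 100 µg/ml for 48 h, then given MTT for 3 h. Formazan was dissolved in DMSO and OD read at 570 nm. Triplicates from three independent experiments, mean ± SE.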
(In general: Tetrazolium dyes change colour on reduction, which living cells bring about.)

Data set [2] concerns the target Interleukin-6 (Homo sapiens) (UniProt P05231). The experiment in a line: Inhibition of IL-6 signaling pathway in human HepG2 cells transfected with p-STAT3-Luc assessed as reduction in IL-6 induced STAT3 phosphorylation at 20 ug/ml preincubated for 1 hr followed by IL-6 induction measured after 10 mins by immunoblot analysis. Format: cell-based. The essentials:
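HepG2 cells were grown in MEM to 80% confluence and serum-starved for 6 h. They were treated with compound for 1 h, then with IL-6 (20 ng/ml) for 10 min. Lysates were run on SDS-PAGE and immunoblotted with anti-phospho-STAT3. Scanned band intensity was expressed relative to the IL-6-only band, set at 100%.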
(In general: A western blot detects proteins with antibodies after separation by electrophoresis.)

Data set [3] concerns Th1. The experiment in a line: Antiinflammatory activity in C57BL6 mouse CD4-positive T-effector Th1 cells assessed as suppression of anti-CD3/IL-12-induced IFNgamma levels at 10 uM preincubated for 3 to 4 days followed by anti-CD3 stimulation for 24 hrs by ELISA. It counts as functional, cell-based. The essentials:
(§1)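 CD4+ T cells were isolated from C57BL6 mouse lymph node and spleen and primed with anti-CD3 (2 µg/ml) plus anti-CD28 (1 µg/ml) for 24 h. Compound (10 µM) was added with IL-12 (10 ng/ml) and anti-IL-4 (5 µg/ml), renewed every other day for 3-4 days, then cells were restimulated with anti-CD3 (1 µg/ml) for 24 h. Supernatant cytokine was measured by sandwich ELISA with peroxidase-streptavidin and OD read-out.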

The subject of the next data set is Th17. Briefly: Antiinflammatory activity in C57BL6 mouse CD4-positive T-effector Th17 cells assessed as suppression of IL-17 levels at 10 uM preincubated for 3 to 4 days followed by anti-CD3 stimulation for 24 hrs by ELISA. Format: functional, cell-based. On the technique in general: An ELISA detects its analyte on a solid surface through an enzyme-linked reagent.

The test system of data set [4] is Th1. Briefly: Antiinflammatory activity in C57BL6 mouse CD4-positive T-effector Th1 cells assessed as suppression of anti-CD3/IL-12-induced IL-2 levels at 10 uM preincubated for 3 to 4 days followed by anti-CD3 stimulation for 24 hrs by ELISA. Format: functional, cell-based. The method, boiled down: as §1
Data set [5] deals with TH2 cell. The experiment in a line: Antiinflammatory activity in C57BL6 mouse CD4-positive T-effector TH2 cells assessed as suppression of IL-13 levels at 10 uM preincubated for 3 to 4 days followed by anti-CD3 stimulation for 24 hrs by ELISA. Format: functional, cell-based.
The test system of data set [6] is TH2 cell. Briefly: Antiinflammatory activity in C57BL6 mouse CD4-positive T-effector TH2 cells assessed as suppression of IL-4 levels at 10 uM preincubated for 3 to 4 days followed by anti-CD3 stimulation for 24 hrs by ELISA. It counts as functional, cell-based. The method, boiled down:
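Mouse C57BL6 lymph node and spleen CD4+ T cells were primed for 24 h with anti-CD3 (2 µg/ml) and anti-CD28 (1 µg/ml). Th2 polarization used IL-4 (10 ng/ml) and anti-IFN-γ (1 µg/ml) with compound at 10 µM, refreshed every other day for 3-4 days. Cells were restimulated with anti-CD3 (1 µg/ml) for 24 h, and supernatant IL-4 was measured by biotin/streptavidin-peroxidase sandwich ELISA.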

The subject of data set [7] is TH2 cell. The experiment in a line: Antiinflammatory activity in C57BL6 mouse CD4-positive T-effector TH2 cells assessed as suppression of IL-5 levels at 10 uM preincubated for 3 to 4 days followed by anti-CD3 stimulation for 24 hrs by ELISA. It counts as functional, cell-based.
A short description of data set [8]: Proinflammatory activity in C57BL6 mouse CD4-positive T-effector Th1 cells assessed as increase in anti-CD3/IL-12-induced IL-2 levels at 10 uM preincubated for 3 to 4 days followed by anti-CD3 stimulation for 24 hrs by ELISA. The conditions noted are these: th1, 24 h. Format: ADME, cell-based. The essentials:
as §1

Data set [9] in a line: Proinflammatory activity in C57BL6 mouse CD4-positive T-effector Th1 cells assessed as increase in anti-CD3/IL-12-induced IFNgamma levels at 10 uM preincubated for 3 to 4 days followed by anti-CD3 stimulation for 24 hrs by ELISA. It counts as ADME, cell-based. The conditions noted are these: th1, 24 h. The essentials:
as §1

Interleukin-6 (Homo sapiens), sequence (P05231 whole entry): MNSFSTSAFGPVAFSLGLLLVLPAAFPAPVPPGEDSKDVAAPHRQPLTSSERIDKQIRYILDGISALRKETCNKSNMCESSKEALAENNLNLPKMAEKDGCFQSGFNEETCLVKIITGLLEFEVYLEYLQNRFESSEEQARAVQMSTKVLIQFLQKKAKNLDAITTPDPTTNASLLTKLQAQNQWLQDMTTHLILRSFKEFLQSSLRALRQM

On to `CCc1ccc(Nc2nc3cc(NC(=O)c4cc(OC)c(OC)c(OC)c4)ccc3o2)cc1`, for which the viability at 48 h, 10 ug/ml in [1] is 16.4%. Further, in data set [2], the inhibition is 83.7%.

As for `CCc1ccc(Nc2nc3cc(NC(=O)c4cc([N+](=O)[O-])ccc4Cl)ccc3o2)cc1`, the inhibition in data set [2] stood at 65.6%.

As to `CCCCCCCc1ccc(C(=O)Nc2ccc3oc(Nc4ccc(CC)cc4)nc3c2)cc1`, the inhibition in [2] was determined as 57.2%.

In the case of `CCc1ccc(Nc2nc3cc(NC(=O)c4ccc(OC)c(OC)c4)ccc3o2)cc1`, in data set [2], the inhibition came out at 26.2%.

`CCc1ccc(Nc2nc3cc(NC(=O)c4cc(F)cc(C(F)(F)F)c4)ccc3o2)cc1`: the inhibition in [2] amounted to 50.2%.

Consider `CCc1ccc(Nc2nc3cc(NC(=O)Cc4ccccc4)ccc3o2)cc1`, for which the inhibition in [2] amounted to 61.7%.

With `CCc1ccc(Nc2nc3cc(NC(=O)c4ccc(Cl)c(Cl)c4)ccc3o2)cc1`, the inhibition in data set [2] was found to be 69.3%.

In the case of `CCc1ccc(Nc2nc3cc(N)ccc3o2)cc1`, the result in the data set with Th1 [3], in the data set with Th17, with Th1 [4], in the data set on TH2 cell [5], in the data set on TH2 cell [6] and in the data set with TH2 cell [7] was Active. For the same compound, the viability at 48 h, 10 ug/ml in data set [1] was found to be 70.8%. Also, the inhibition in data set [2] came to 97.5%.

As to `CCc1ccc(Nc2nc3cc(NC(=O)c4ccccc4Nc4cccc(C(F)(F)F)c4)ccc3o2)cc1`, in [1], the viability at 48 h, 10 ug/ml is 38.2%. Further, the inhibition in [2] amounted to 84.6%.

Regarding `CCc1ccc(Nc2nc3cc(NC(=O)c4ccccc4)ccc3o2)cc1`, the viability at 48 h, 10 ug/ml in [1] is 65.6%. Further, in [2], the inhibition turned out to be 93.1%.

With `CCc1ccc(Nc2nc3cc(NC(=O)c4ccc(CC)cc4)ccc3o2)cc1`, in [2], the inhibition is 63.3%.

As for `CCc1ccc(Nc2nc3cc(NC(=O)c4cccc(CCl)c4)ccc3o2)cc1`, the viability at 48 h, 10 ug/ml in data set [1] was determined as 41.1%. The inhibition in data set [2] came to 91.7%.

For the compound `CCOc1ccccc1C(=O)Nc1ccc2oc(Nc3ccc(CC)cc3)nc2c1`, in data set [2], the inhibition is 58%.

Turning to `CCc1ccc(Nc2nc3cc(NC(=O)c4ccc(C(C)(C)C)cc4)ccc3o2)cc1`, the viability at 48 h, 10 ug/ml in [1] turned out to be 59.8%. The inhibition in [2] turned out to be 86.5%.

For `CCc1ccc(Nc2nc3cc(NC(=O)c4ccc(Cl)cc4)ccc3o2)cc1`, the outcome in the data set with Th17, in the data set on TH2 cell [5], in the data set with TH2 cell [6] and in the data set on TH2 cell [7] was inactive. Further, the Activity entry in data set [8] and in data set [9] was “Toxic” throughout. For the same compound, in data set [2], the inhibition was found to be 12.1%.

As to `CCc1ccc(Nc2nc3cc(NC(=O)c4ccc([N+](=O)[O-])cc4Cl)ccc3o2)cc1`, the inhibition in [2] turned out to be 20%.
